What was measured:
[1] = Binding affinity to human serum protein after 1 hr by gel filtration method; format: ADME
[2] = Retention time of the compound by HPLC; format: physicochemical
[3] = Ratio of drug uptake in tumor to muscle in iv dosed BALB/c athymic nude mouse xenografted with human LNCaP cells treated with 68Ga-labeled compound measured after 1 hr by microPET imaging analysis; format: ADME, organism-based; settings: in vivo
Procedure, shortened: (§1)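 Male BALB/c nu/nu mice, 6–8 weeks old, with subcutaneous LNCaP xenografts (6 × 10^6 cells in 50% Matrigel, right trunk) of about 1 cm. Tail-vein injection of 68Ga-labelled compound (~30 MBq, 0.5 nmol) under sevoflurane. Dynamic µPET: 60 min emission scan, then 100–120 min scan. SUVmean for tumor, muscle and kidney at 1 h; tumor/muscle ratio. One animal per compound.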

[4] = Drug uptake in iv dosed BALB/c athymic nude mouse tumor xenografted with human LNCaP cells treated with 68Ga-labeled compound measured upto 120 mins by microPET imaging analysis; format: ADME, organism-based; settings: in vivo, 2 h; procedure, shortened: as §1
[5] = target: T1, Glutamate carboxypeptidase 2 (Homo sapiens, UniProt Q04609); assay: Binding affinity to PSMA in human LNCaP cells after 45 mins in presence of 68Ga-labeled PSMA-10 by gamma counting assay; format: cell-based
Target sequence in this assay (Q04609 whole entry): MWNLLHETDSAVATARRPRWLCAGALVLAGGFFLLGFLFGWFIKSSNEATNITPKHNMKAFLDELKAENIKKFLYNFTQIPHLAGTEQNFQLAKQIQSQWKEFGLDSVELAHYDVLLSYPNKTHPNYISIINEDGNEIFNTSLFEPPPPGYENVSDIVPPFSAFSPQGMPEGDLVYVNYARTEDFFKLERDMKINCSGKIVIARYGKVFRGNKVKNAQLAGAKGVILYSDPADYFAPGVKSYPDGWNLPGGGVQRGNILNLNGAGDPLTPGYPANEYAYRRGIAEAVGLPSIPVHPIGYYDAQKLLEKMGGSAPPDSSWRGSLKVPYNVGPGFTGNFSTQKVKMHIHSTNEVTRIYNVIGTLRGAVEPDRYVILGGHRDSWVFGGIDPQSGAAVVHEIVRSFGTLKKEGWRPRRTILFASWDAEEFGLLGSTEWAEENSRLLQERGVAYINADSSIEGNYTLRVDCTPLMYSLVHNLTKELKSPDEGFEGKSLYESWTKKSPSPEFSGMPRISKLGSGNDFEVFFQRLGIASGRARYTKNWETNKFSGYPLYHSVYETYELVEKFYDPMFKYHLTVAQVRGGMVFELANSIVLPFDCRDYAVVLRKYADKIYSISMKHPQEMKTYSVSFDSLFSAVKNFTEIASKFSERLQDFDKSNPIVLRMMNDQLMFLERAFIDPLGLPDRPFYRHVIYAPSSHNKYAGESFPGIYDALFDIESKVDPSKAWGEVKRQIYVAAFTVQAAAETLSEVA

[6] = target: T1, Glutamate carboxypeptidase 2; assay: Inhibition of PSMA in human LNCaP cells assessed as specific internalization per 10^6 cells using 177Lu-labeled compound after 45 mins by gamma counting analysis; format: cell-based
Procedure, shortened: (§2)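 LNCaP cells (10^5/well) seeded on poly-L-lysine 24 h before. Incubated 45 min at 37 °C with 32 nM 177Lu-labelled compound (25 GBq/µmol) in Opti-MEM, with or without 500 µM 2-PMPA as blocker. Four ice-cold PBS washes, surface fraction stripped with 50 mM glycine pH 2.8, internalized fraction released by 0.3 M NaOH lysis. Both fractions gamma-counted, specific values given as %IA/10^6 cells. Triplicate.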
Target sequence in this assay (Q04609 whole entry, looked up): as the sequence (Q04609 whole entry) above

[7] = Drug uptake in iv dosed BALB/c athymic nude mouse muscle xenografted with human LNCaP cells treated with 68Ga-labeled compound measured after 1 hr by microPET imaging analysis; format: ADME, organism-based; settings: in vivo; procedure, shortened: as §1
[8] = Drug uptake in iv dosed BALB/c athymic nude mouse tumor xenografted with human LNCaP cells treated with 68Ga-labeled compound measured after 1 hr by microPET imaging analysis; format: ADME, organism-based; settings: in vivo; procedure, shortened: as §1
[9] = Distribution coefficient, logD of the compound at pH 7.4 in n-octanol/0.1 M HEPES by shake flask method; format: physicochemical
Procedure, shortened: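 Radiolabelled compound shaken to equilibrium in n-octanol / 0.1 M HEPES pH 7.4. Aliquots of both phases gamma-counted and logD calculated from the phase ratio. Mean ± SD.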

[10] = Drug uptake in iv dosed BALB/c athymic nude mouse kidney xenografted with human LNCaP cells treated with 68Ga-labeled compound measured after 1 hr by microPET imaging analysis; format: ADME, organism-based; settings: in vivo; procedure, shortened: as §1
[11] = target: T1, Glutamate carboxypeptidase 2; assay: Inhibition of PSMA in human LNCaP cells assessed as cell surface binding per 10^6 cells using 177Lu-labeled compound after 45 mins by gamma counting analysis; format: cell-based; procedure, shortened: as §2
Target sequence in this assay (Q04609 whole entry, looked up): as the sequence (Q04609 whole entry) above

Row | PB [1] | Retention_time [2] | Ratio [3] | Drug uptake [4] | Ki [5] | specific internalization (% of added activity per 10^6 cells) [6] | SUV [7] | SUV [8] | logD [9] | SUV [10] | specific cell surface binding (% of applied activity per 10^6 cells) [11] | Compound
1 | Not Active | 2.08 min | 2.3 | Not Active | 0.021 µM | 1.43% | 0.13 | 0.3 | -1.12 | 4.29 | 3.88% | O=C(O)CC[C@H](NC(=O)N[C@@H](CCCCNC(=O)[C@H]1CC[C@H](CNC(=O)[C@H]2CC[C@H](CNC(=O)CN3CCN(CC(=O)O)CCN(CC(=O)O)CCN(CC(=O)O)CC3)CC2)CC1)C(=O)O)C(=O)O
2 | Not Active | 1.95 min | 5.4 | Active | 0.00053 µM | 12.5% | 0.11 | 0.58 | -2.06 | 4.16 | 21.4% | O=C(O)CC[C@H](NC(=O)N[C@@H](CCCCNC(=O)c1ccc(CNC(=O)c2ccc(CNC(=O)c3ccc(CNC(=O)CN4CCN(CC(=O)O)CCN(CC(=O)O)CCN(CC(=O)O)CC4)cc3)cc2)cc1)C(=O)O)C(=O)O
3 | Not Active | 1.74 min | 3.8 | Not Active | 0.0153 µM | 2.11% | 0.08 | 0.3 | -1.92 | 4.7 | 17.7% | O=C(O)CC[C@H](NC(=O)N[C@@H](CCCCNC(=O)CCCCCNC(=O)c1ccc(CNC(=O)CN2CCN(CC(=O)O)CCN(CC(=O)O)CCN(CC(=O)O)CC2)cc1)C(=O)O)C(=O)O

Reference: ChEMBL document CHEMBL5252516, “Linker Modification Strategies To Control the Prostate-Specific Membrane Antigen (PSMA)-Targeting and Pharmacokinetic Properties of DOTA-Conjugated PSMA Inhibitors” (J Med Chem, 2016)
